Source: ChEMBL document CHEMBL6134900 (J Med Chem, 2025)
Activity calls are given as the source filed them. The rule behind the calls is not given here.

Tests used:
[1] = AUC (0 to infinity) in male CD-1 (ICR) mouse at 25 mg/kg, po measured up to 24 hrs by LC-MS/MS analysis; format: ADME, organism-based; conditions: in vivo
How it was run: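 Single 25 mg/kg dose. IP vehicle was 5% DMSO/5% solutol/90% water at 1.25 mg/mL, final pH 4.39, clear solution. Oral vehicle was 0.5% methylcellulose/0.2% Tween 80 in water, opaque suspension. Plasma sampled at 0.25, 0.5, 1, 2, 4, 8 and 24 h. Plasma protein-precipitated with internal standard in acetonitrile, then LC-MS/MS. n = 3 mice per time point, mean.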

[2] = In vivo PROTAC activity at CRBN/SMARCA2 in female athymic nude mouse xenografted with human NCI-H2030 cells harboring SMARCA4 mutant assessed as SMARCA2 degradation at 5 mg/kg, po administered once daily via gavage for 17 days by Western blotting analysis relative to control; format: functional; conditions: time 17 day
How it was run: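 H2030 cells (10 × 10^6, PBS/Matrigel 1:1) implanted subcutaneously in the flank of female nude mice. Randomised below 200 mm3. 5 mg/kg or vehicle given by oral gavage once daily for 17 days in 10% DMSO/40% PEG300/1% Tween-80/49% saline. Tumours collected 24 h after dosing. SMARCA2 measured by Western blot against β-actin, relative to vehicle.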

[3] = Drug metabolism in mouse liver microsomes assessed as mono-oxygenation and N-dealkylation mediated M2 metabolite formation at 10 uM incubated for 60 mins by LC-UV-HRMS analysis; format: ADME, Microsome; conditions: 1 h
How it was run: (§1)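 Compound at 10 μM incubated with mouse liver microsomes at 37 °C for 60 min. Metabolites detected by LC-UV-HRMS, structures proposed from MS and MS2 data, and each metabolite given as a percentage.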

NCI-H2030 = test: Antitumor activity against human NCI-H2030 cells harboring SMARCA4 mutant xenografted in female athymic nude mouse assessed as tumor growth inhibition at 5 mg/kg, po administered once daily via gavage for 17 days relative to control; format: functional; conditions: NCI-H2030, 408 h, time 17 day, read-out: TGI
How it was run: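 10 × 10^6 H2030 cells in PBS:Matrigel 1:1, 200 μL, injected subcutaneously into flanks of 6–8-week-old females. Randomized at mean tumor volume <200 mm3. Oral gavage once daily in 10% DMSO, 40% PEG300, 1% Tween-80, 49% saline. Caliper tumor volume and body weight monitored, mean ± SEM.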

[4] = In vivo PROTAC activity at CRBN I391V mutant/SMARCA2 in mouse assessed as SMARCA2 degradation in spleen at 10 to 80 mg/kg, po administered once daily for 3 days and measured at 24 hrs post last dose by Western blotting analysis relative to control; format: functional; conditions: dose 10-80 mg/kg, time 3 day
How it was run: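 CrbnI391V mice given 10, 20, 40 or 80 mg/kg or vehicle orally once daily for 3 days. Euthanised 24 h after the last dose. Spleen SMARCA2 measured by Western blot with actin as loading control, relative to vehicle. Plasma drug level measured at the same time.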

[5] = target: T1, Protein cereblon/SWI/SNF-related matrix-associated actin-dependent regulator of chromatin subfamily A member 2 (Homo sapiens, UniProt P51531+Q96SW2); test: PROTAC activity at CRBN/SMARCA2 in human H322 cells harboring SMARCA4 mutant assessed as induction of SMARCA2 degradation at 1 uM in presence of Gen-1 by immunoblot analysis; format: cell-based
[6] = In vivo PROTAC activity at CRBN/SMARCA2 in female athymic nude mouse xenografted with human NCI-H1568 cells harboring SMARCA4 mutant assessed as SMARCA2 degradation at 40 mg/kg, po administered once daily via gavage for 13 days by Western blotting analysis relative to control; format: functional; conditions: time 13 day
How it was run: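 H1568 cells (2 × 10^6, PBS/Matrigel 1:1) implanted subcutaneously in the flank of female nude mice aged 6–8 weeks. Randomised at about 60 mm3 tumour volume. 40 mg/kg or vehicle given by oral gavage once daily for 13 days in 0.5% methylcellulose/Tween-80, sonicated. Tumours collected 24 h after dosing. SMARCA2 measured by Western blot against β-actin, relative to vehicle.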

[7] = Antitumor activity against human NCI-H1568 cells harboring SMARCA4 mutant xenografted in female athymic nude mouse assessed as tumor growth inhibition at 40 mg/kg, po administered once daily via gavage for 13 days relative to control; format: functional; conditions: NCI-H1568, 312 h, time 13 day, read-out: TGI
How it was run: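 Cells (H1568 2 × 10^6, H2023 10 × 10^6, HCC515 5 × 10^6) in PBS:Matrigel 1:1, 200 μL, injected subcutaneously into flanks of 6–8-week-old females. Randomized at mean tumor volume 60 mm3 (H1568) or <200 mm3 (others). Dosed in 0.5% methylcellulose + 0.2–1% Tween-80, sonicated on ice. Caliper tumor volume and body weight tracked, mean ± SEM.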

[8] = target: T1, Protein cereblon/SWI/SNF-related matrix-associated actin-dependent regulator of chromatin subfamily A member 2; test: PROTAC activity at CRBN/SMARCA2 in human H322 cells harboring SMARCA4 mutant assessed as induction of SMARCA2 degradation at 1 uM in presence of pomalidomide by immunoblot analysis; format: cell-based
[9] = Drug metabolism in mouse liver microsomes assessed as Mono-oxygenation and hydrogenation mediated M1 metabolite formation at 10 uM incubated for 60 mins by LC-UV-HRMS analysis; format: ADME, Microsome; conditions: 1 h; how it was run: as §1

| SMILES | AUC [1] | Activity [2] | Drug metabolism [3] | inhibition in vivo at 5 mg/kg (NCI-H2030) | Activity [4] | Activity [5] | Activity [6] | inhibition in vivo at 40 mg/kg [7] | Activity [8] | Drug metabolism [9] |
| --- | --- | --- | --- | --- | --- | --- | --- | --- | --- | --- |
| Nc1nnc(-c2ccccc2O)cc1N1CCN(Cc2ccc(N3CCN(CCOc4cccc5c4C(=O)N(C4CCC(=O)NC4=O)C5=O)CC3)c(F)c2)CC1 (stereo not given) | 5122 ng·h/mL | 40% | metabolite_detected | 93.4% | – | – | – | – | – | – |
| Nc1nnc(-c2ccccc2O)cc1N1CCN(Cc2ccc(N3CCC(CN4CCN(c5ccc6c(c5)C(=O)N(C5CCC(=O)NC5=O)C6=O)CC4)CC3)c(F)c2)CC1 (stereo not given) | – | – | – | – | 11% | inactive | 50% | 27.6% | inactive | metabolite_detected |
